Test results from paper PMC7935786 (Cancer Science, 2021).
Several values for one entry are separate records, joined by “and”; a condition that tells them apart may be missing. Equal entries are not always repeated. Entries after “also recorded” stand apart in the source; their conditions may differ.

Tests used:
[1] = cited from earlier work
[2] = system: Japanese patients with relapsed or refractory B‐NHL; assay: Phase I study: safety, adverse events and DLT; type: in vivo, human
Summary of the method: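 Patients received 800 mg orally once in a 4-day cycle 0, then 800 mg BID in 28-day cycles; reduction to 600 then 400 mg BID permitted. AEs graded by CTCAE v4.03, with hematology, chemistry, urinalysis, vital signs, 12-lead ECG and LVEF by echo/MUGA. DLT assessed over cycles 0–1 in patients completing both with ≥75% cycle-1 compliance, or having DLT. Safety set: ≥1 dose.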

CCN(c1cc(-c2ccc(CN3CCOCC3)cc2)cc(C(=O)NCc2c(C)cc(C)[nH]c2=O)c1C)C1CCOCC1 [Tazemetostat]
treatment‐related deaths ([1]; 99 patients): no treatment‐related deaths
treatment‐related grade 3 or higher AE anemia ([1]; all 99 patients): 2%
treatment‐related grade 3 or higher AE neutropenia ([1]; all 99 patients): 3%
treatment‐related grade 3 or higher AE thrombocytopenia ([1]; all 99 patients): 3%
Treatment‐related SAEs ([1]; four of 99 patients): 4%
Anemia, all TEAEs, Grade ≥3 ([2]; 800 mg BID, n = 7): 1 (14.3) patients (%)
Anemia, all TEAEs, all grades ([2]; 800 mg BID, n = 7): 2 (28.6) patients (%)
Anemia, treatment‐related TEAEs, Grade ≥3 ([2]; 800 mg BID, n = 7): 1 (14.3) patients (%)
Anemia, treatment‐related TEAEs, all grades ([2]; 800 mg BID, n = 7): 2 (28.6) patients (%)
Blood creatinine increased, all TEAEs, Grade ≥3 ([2]; 800 mg BID, n = 7): 0 (0.0) patients (%)
Blood creatinine increased, all TEAEs, all grades ([2]; 800 mg BID, n = 7): 2 (28.6) patients (%)
Blood creatinine increased, treatment‐related TEAEs, Grade ≥3 ([2]; 800 mg BID, n = 7): 0 (0.0) patients (%)
Blood creatinine increased, treatment‐related TEAEs, all grades ([2]; 800 mg BID, n = 7): 1 (14.3) patients (%)
Constipation, all TEAEs, Grade ≥3 ([2]; 800 mg BID, n = 7): 0 (0.0) patients (%)
Constipation, all TEAEs, all grades ([2]; 800 mg BID, n = 7): 3 (42.9) patients (%)
Constipation, treatment‐related TEAEs, Grade ≥3 ([2]; 800 mg BID, n = 7): 0 (0.0) patients (%)
Constipation, treatment‐related TEAEs, all grades ([2]; 800 mg BID, n = 7): 1 (14.3) patients (%)
Dry eye, all TEAEs, Grade ≥3 ([2]; 800 mg BID, n = 7): 0 (0.0) patients (%)
Dry eye, all TEAEs, all grades ([2]; 800 mg BID, n = 7): 2 (28.6) patients (%)
Dry eye, treatment‐related TEAEs, Grade ≥3 ([2]; 800 mg BID, n = 7): 0 (0.0) patients (%)
Dry eye, treatment‐related TEAEs, all grades ([2]; 800 mg BID, n = 7): 0 (0.0) patients (%)
Dry skin, all TEAEs, Grade ≥3 ([2]; 800 mg BID, n = 7): 0 (0.0) patients (%)
Dry skin, all TEAEs, all grades ([2]; 800 mg BID, n = 7): 2 (28.6) patients (%)
Dry skin, treatment‐related TEAEs, Grade ≥3 ([2]; 800 mg BID, n = 7): 0 (0.0) patients (%)
Dry skin, treatment‐related TEAEs, all grades ([2]; 800 mg BID, n = 7): 2 (28.6) patients (%)
Dysgeusia, all TEAEs, Grade ≥3 ([2]; 800 mg BID, n = 7): 0 (0.0) patients (%)
Dysgeusia, all TEAEs, all grades ([2]; 800 mg BID, n = 7): 3 (42.9) patients (%)
Dysgeusia, treatment‐related TEAEs, Grade ≥3 ([2]; 800 mg BID, n = 7): 0 (0.0) patients (%)
Dysgeusia, treatment‐related TEAEs, all grades ([2]; 800 mg BID, n = 7): 3 (42.9) patients (%)
Fatigue, all TEAEs, Grade ≥3 ([2]; 800 mg BID, n = 7): 1 (14.3) patients (%)
Fatigue, all TEAEs, all grades ([2]; 800 mg BID, n = 7): 2 (28.6) patients (%)
Fatigue, treatment‐related TEAEs, Grade ≥3 ([2]; 800 mg BID, n = 7): 1 (14.3) patients (%)
Fatigue, treatment‐related TEAEs, all grades ([2]; 800 mg BID, n = 7): 2 (28.6) patients (%)
Insomnia, all TEAEs, Grade ≥3 ([2]; 800 mg BID, n = 7): 0 (0.0) patients (%)
Insomnia, all TEAEs, all grades ([2]; 800 mg BID, n = 7): 2 (28.6) patients (%)
Insomnia, treatment‐related TEAEs, Grade ≥3 ([2]; 800 mg BID, n = 7): 0 (0.0) patients (%)
Insomnia, treatment‐related TEAEs, all grades ([2]; 800 mg BID, n = 7): 1 (14.3) patients (%)
Leukopenia, all TEAEs, Grade ≥3 ([2]; 800 mg BID, n = 7): 1 (14.3) patients (%)
Leukopenia, all TEAEs, all grades ([2]; 800 mg BID, n = 7): 2 (28.6) patients (%)
Leukopenia, treatment‐related TEAEs, Grade ≥3 ([2]; 800 mg BID, n = 7): 0 (0.0) patients (%)
Leukopenia, treatment‐related TEAEs, all grades ([2]; 800 mg BID, n = 7): 1 (14.3) patients (%)
Muscle spasms, all TEAEs, Grade ≥3 ([2]; 800 mg BID, n = 7): 0 (0.0) patients (%)
Muscle spasms, all TEAEs, all grades ([2]; 800 mg BID, n = 7): 2 (28.6) patients (%)
Muscle spasms, treatment‐related TEAEs, Grade ≥3 ([2]; 800 mg BID, n = 7): 0 (0.0) patients (%)
Muscle spasms, treatment‐related TEAEs, all grades ([2]; 800 mg BID, n = 7): 2 (28.6) patients (%)
Nasopharyngitis, all TEAEs, Grade ≥3 ([2]; 800 mg BID, n = 7): 0 (0.0) patients (%)
Nasopharyngitis, all TEAEs, all grades ([2]; 800 mg BID, n = 7): 5 (71.4) patients (%)
Nasopharyngitis, treatment‐related TEAEs, Grade ≥3 ([2]; 800 mg BID, n = 7): 0 (0.0) patients (%)
Nasopharyngitis, treatment‐related TEAEs, all grades ([2]; 800 mg BID, n = 7): 0 (0.0) patients (%)
Neutropenia, all TEAEs, Grade ≥3 ([2]; 800 mg BID, n = 7): 1 (14.3) patients (%)
Neutropenia, all TEAEs, all grades ([2]; 800 mg BID, n = 7): 2 (28.6) patients (%)
Neutropenia, treatment‐related TEAEs, Grade ≥3 ([2]; 800 mg BID, n = 7): 0 (0.0) patients (%)
Neutropenia, treatment‐related TEAEs, all grades ([2]; 800 mg BID, n = 7): 1 (14.3) patients (%)
Rash, all TEAEs, Grade ≥3 ([2]; 800 mg BID, n = 7): 0 (0.0) patients (%)
Rash, all TEAEs, all grades ([2]; 800 mg BID, n = 7): 2 (28.6) patients (%)
Rash, treatment‐related TEAEs, Grade ≥3 ([2]; 800 mg BID, n = 7): 0 (0.0) patients (%)
Rash, treatment‐related TEAEs, all grades ([2]; 800 mg BID, n = 7): 2 (28.6) patients (%)
Stomatitis, all TEAEs, Grade ≥3 ([2]; 800 mg BID, n = 7): 0 (0.0) patients (%)
Stomatitis, all TEAEs, all grades ([2]; 800 mg BID, n = 7): 2 (28.6) patients (%)
Stomatitis, treatment‐related TEAEs, Grade ≥3 ([2]; 800 mg BID, n = 7): 0 (0.0) patients (%)
Stomatitis, treatment‐related TEAEs, all grades ([2]; 800 mg BID, n = 7): 2 (28.6) patients (%)
Thrombocytopenia, all TEAEs, Grade ≥3 ([2]; 800 mg BID, n = 7): 2 (28.6) patients (%)
Thrombocytopenia, all TEAEs, all grades ([2]; 800 mg BID, n = 7): 3 (42.9) patients (%)
Thrombocytopenia, treatment‐related TEAEs, Grade ≥3 ([2]; 800 mg BID, n = 7): 2 (28.6) patients (%)
Thrombocytopenia, treatment‐related TEAEs, all grades ([2]; 800 mg BID, n = 7): 3 (42.9) patients (%)
dose‐limiting toxicity (DLT) ([2]; cycles 0 and 1, six evaluable patients, 800 mg BID): No DLTs; also recorded: did not observe any DLT
AE anemia ([2]; n = 7): 29%
AE constipation ([2]; n = 7): 42.9%
AE dry skin ([2]; n = 7): 29%
AE dysgeusia ([2]; n = 7): 42.9% and 43%
AE fatigue ([2]; n = 7): 29%
AE leading to dose reduction ([2]; n = 7): 14.3%
